Assay results published in ChEMBL document CHEMBL4321838, “Drug Design Targeting T-Cell Factor-Driven Epithelial-Mesenchymal Transition as a Therapeutic Strategy for Colorectal Cancer” (J Med Chem, 2019).
≈ marks a conversion by molar mass, not a printed value. Calls of active or inactive are those of the source.

Tests used:
[1] = target: T1, DNA topoisomerase 2-alpha (Homo sapiens, UniProt P11388); experiment: Inhibition of human topoisomerase 2alpha mediated decatenation at 30 uM using kDNA as susbtrate preincubated for 20 mins followed by substrate and ATP addition and measured after 1 hr by ethidium bromide staining based gel electrophoresis method relative to control
Procedure, shortened: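 Human TOP2A (3 U) preincubated 20 min at 37 °C with compound at 30 μM in 1.2% DMSO. Reaction started with 2 mM ATP and 35 ng kDNA and run 1 h at 37 °C. Products resolved on 0.8% agarose in TBE with 0.2 μg/mL ethidium bromide; decatenated bands compared with vehicle.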

[2] = target: T1, DNA topoisomerase 2-alpha; experiment: Inhibition of topoisomerase 2alpha dependent TCF transcription in human SW620 organoids transduced with TOPflash luminescent reporter after 72 hrs by luciferase based TOPFlash reporter gene assay
Procedure, shortened: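 SW620 cells stably carrying pCDH-TOPflash-luc grown as organoids: 5,000 cells per U-bottom well in phenol red-free RPMI with 5% FBS and 2% Matrigel, 72 h. Inhibitor then applied 72 h. One-Glo luciferase and CellTiter-Glo 3D added 1:1. Luciferase signal normalised to viability, then to DMSO controls.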

[3] = tested on: SW-620; experiment: Anticlonogenic activity against human SW620 cells assessed as loss of cancer stem cell stemness by measuring inhibition of colony formation at 10 uM incubated for 24 hrs followed by replating and measured after 7 days by clonogenic assay; assay type: functional, cell-based
[4] = Drug metabolism in CD-1 mouse active microsomes assessed as metabolite formation at rate of first-order kinetics by LC-MS/MS analysis; assay type: ADME, Microsome
[5] = tested on: SW-620; experiment: Antiinvasive activity in human SW620 organoids transduced with NucLight-Red virus assessed as inhibition of cell invasion at 10 uM incubated for 72 hrs and measured after 72 hrs by matrigel based fluorescence analysis; assay type: functional
Procedure, shortened: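 NucLight-Red-labelled SW620 organoids treated 72 h at 10 μM in 0.1% DMSO, then dissociated. 5,000 live cells per well seeded in 50% Matrigel in the upper chamber of a migration plate, 0.5% FBS above and 20% FBS below. Invading cells tracked by bottom-side fluorescence over days, six replicates per condition.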

[6] = target: T1, DNA topoisomerase 2-alpha; experiment: Inhibition of human topoisomerase 2alpha mediated decatenation using kDNA as susbtrate preincubated for 20 mins followed by substrate and ATP addition and measured after 1 hr by ethidium bromide staining based gel electrophoresis method
Procedure, shortened: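 IC50 from decatenation gels: TOP2A at 4 U per reaction, compound as 2-fold serial dilutions from 58.6 nM to 30 μM, 20 min preincubation. Then 2 mM ATP plus 35 ng kDNA for 1 h at 37 °C. Gels were 0.8% agarose with ethidium bromide, with decatenated and catenated DNA marker lanes.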

[7] = Drug metabolism in CD-1 mouse active microsomes assessed as CYP450-mediated oxidative phase 1 metabolite formation measured within 30 mins by LC-MS/MS analysis; assay type: ADME; conditions: 0.5 h
[8] = tested on: SW-620; experiment: Cytotoxicity against human SW620 organoids assessed as cell death with loss of membrane integrity after 72 hrs by CellTox Green assay; assay type: functional, cell-based; conditions: SW-620, 72 h
Procedure, shortened: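 SW620 tumor organoids exposed 72 h to inhibitor over 0–40 μM together with CellTox Green Express (0.5X). Whole-well mean fluorescence imaged (ex 488, em 500–550 nm). Normalised to lysis buffer as 0% viability and 0.4% DMSO as 100% viability.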

[9] = Metabolic stability in CD-1 mouse inactive microsomes incubated for 1 hr by LC-MS/MS analysis; assay type: ADME, Microsome
[10] = Aqueous solubility of compound in PBS at 1 mg after 18 hrs by UV based analysis; assay type: physicochemical
Procedure, shortened: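 Undissolved material removed by centrifugation at 5,000g for 45 min. UV absorption compared with a fully saturated 1-propanol solution; solubility derived by linear regression.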

[11] = Half life of terminal disposition phase in CD-1 mouse at 50 mg/kg, ip by LC-MS/MS analysis; assay type: ADME, organism-based; conditions: in vivo, read-out: t1/2lambda (converted)
Procedure, shortened: (§1)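 Female CD-1 mice, single IP injection at 50 mg/kg in 100% DMSO. Sampling from 0.25 to 24 h, three mice per time point (21 per compound). Heparinised blood was spun to plasma, mixed 1:1 with acidified acetonitrile (0.1% formic acid or 0.1% TFA depending on compound), centrifuged, then measured by LC-MS/MS.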

[12] = tested on: SW-620; experiment: Induction of apoptosis in human SW620 organoids assessed as increase in cleaved caspase 3/7 level at 40 uM after 72 hrs by caspase-glo 3/7 luminescence assay relative to control; assay type: functional
Procedure, shortened: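 SW620 cells, 2,000 per well in 384-well ultra-low attachment plates with 2% Matrigel, grown 72 h into organoids, then dosed 72 h. Caspase-Glo 3/7 reagent added 1:1 and shaken 30 min; luminescence read. Staurosporine served as positive control and 0.4% DMSO as negative control.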

[13] = Tmax in CD-1 mouse at 50 mg/kg, ip by LC-MS/MS analysis; assay type: ADME, organism-based; conditions: in vivo; procedure, shortened: as §1
[14] = tested on: Mus musculus; experiment: Apparent volume of drug distribution in CD-1 mouse at 50 mg/kg, ip by LC-MS/MS analysis; assay type: ADME, organism-based; conditions: in vivo; procedure, shortened: as §1
[15] = tested on: SW-620; experiment: Cytotoxicity against human SW620 organoids assessed as growth inhibition at 10 uM after 72 hrs by brightfield imaging of organoid volume
[16] = AUC(0 to t) in CD-1 mouse at 50 mg/kg, ip by LC-MS/MS analysis; assay type: ADME, organism-based; conditions: in vivo; procedure, shortened: as §1
[17] = tested on: SW-620; experiment: Induction of early stage cell death in human SW620 organoids transfected with EcadPro-RFP reporter assessed as loss of RFP reporter activity at 40 uM at after 72 hrs by Hoechst 33342 staining based mCherryRFP reporter gene assay; conditions: sw-620, 72 h
[18] = Cmax in CD-1 mouse at 50 mg/kg, ip by LC-MS/MS analysis; assay type: ADME, organism-based; design: dose 50 mg/kg, route intraperitoneal; conditions: in vivo; procedure, shortened: as §1
[19] = Half life in CD-1 mouse microsomes measured up to 1 hr by LC-MS analysis; assay type: ADME, Microsome
Procedure, shortened: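 Female CD-1 mouse liver microsomes (0.5 mg/mL), substrate 1 μg/mL and 1.5 mM NADPH in 0.1 M phosphate buffer pH 7.4 at 37 °C. Samples taken from 0 to 60 min and quenched with an equal volume of acetonitrile. Parent compound remaining measured by LC-MS/MS without internal standard.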

[20] = Clearance in CD-1 mouse at 50 mg/kg, ip by LC-MS/MS analysis; assay type: ADME, organism-based; conditions: in vivo; procedure, shortened: as §1
[21] = target: T1, DNA topoisomerase 2-alpha; experiment: Inhibition of topoisomerase 2alpha in human SW620 organoids transfected with VimPro-GFP reporter assessed as reversion of epithelial-mesenchymal transition by measuring reduction in vimentin expression up to 40 uM after 72 hrs by Hoechst 33342 staining based GFP reporter gene assay
Procedure, shortened: (§2)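 SW620 cells stably carrying VimPro-GFP or EcadPro-mCherry (puromycin selected) grown as organoids and dosed 72 h. Stained with 16 μM Hoechst 33342 for 1 h and imaged as 15 z-layers, 26.5 μm apart. Nuclei segmented and GFP- or mCherry-positive cells counted above background thresholds. Percent positive cells normalised to DMSO.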

[22] = target: T1, DNA topoisomerase 2-alpha; experiment: Inhibition of topoisomerase 2alpha in human SW620 organoids transfected with EcadPro-RFP reporter assessed as reversion of epithelial-mesenchymal transition by measuring increase in E-cadherin expression up to 40 uM after 72 hrs by Hoechst 33342 staining based mCherryRFP reporter gene assay; procedure, shortened: as §2

T1 sequence (P11388 whole entry): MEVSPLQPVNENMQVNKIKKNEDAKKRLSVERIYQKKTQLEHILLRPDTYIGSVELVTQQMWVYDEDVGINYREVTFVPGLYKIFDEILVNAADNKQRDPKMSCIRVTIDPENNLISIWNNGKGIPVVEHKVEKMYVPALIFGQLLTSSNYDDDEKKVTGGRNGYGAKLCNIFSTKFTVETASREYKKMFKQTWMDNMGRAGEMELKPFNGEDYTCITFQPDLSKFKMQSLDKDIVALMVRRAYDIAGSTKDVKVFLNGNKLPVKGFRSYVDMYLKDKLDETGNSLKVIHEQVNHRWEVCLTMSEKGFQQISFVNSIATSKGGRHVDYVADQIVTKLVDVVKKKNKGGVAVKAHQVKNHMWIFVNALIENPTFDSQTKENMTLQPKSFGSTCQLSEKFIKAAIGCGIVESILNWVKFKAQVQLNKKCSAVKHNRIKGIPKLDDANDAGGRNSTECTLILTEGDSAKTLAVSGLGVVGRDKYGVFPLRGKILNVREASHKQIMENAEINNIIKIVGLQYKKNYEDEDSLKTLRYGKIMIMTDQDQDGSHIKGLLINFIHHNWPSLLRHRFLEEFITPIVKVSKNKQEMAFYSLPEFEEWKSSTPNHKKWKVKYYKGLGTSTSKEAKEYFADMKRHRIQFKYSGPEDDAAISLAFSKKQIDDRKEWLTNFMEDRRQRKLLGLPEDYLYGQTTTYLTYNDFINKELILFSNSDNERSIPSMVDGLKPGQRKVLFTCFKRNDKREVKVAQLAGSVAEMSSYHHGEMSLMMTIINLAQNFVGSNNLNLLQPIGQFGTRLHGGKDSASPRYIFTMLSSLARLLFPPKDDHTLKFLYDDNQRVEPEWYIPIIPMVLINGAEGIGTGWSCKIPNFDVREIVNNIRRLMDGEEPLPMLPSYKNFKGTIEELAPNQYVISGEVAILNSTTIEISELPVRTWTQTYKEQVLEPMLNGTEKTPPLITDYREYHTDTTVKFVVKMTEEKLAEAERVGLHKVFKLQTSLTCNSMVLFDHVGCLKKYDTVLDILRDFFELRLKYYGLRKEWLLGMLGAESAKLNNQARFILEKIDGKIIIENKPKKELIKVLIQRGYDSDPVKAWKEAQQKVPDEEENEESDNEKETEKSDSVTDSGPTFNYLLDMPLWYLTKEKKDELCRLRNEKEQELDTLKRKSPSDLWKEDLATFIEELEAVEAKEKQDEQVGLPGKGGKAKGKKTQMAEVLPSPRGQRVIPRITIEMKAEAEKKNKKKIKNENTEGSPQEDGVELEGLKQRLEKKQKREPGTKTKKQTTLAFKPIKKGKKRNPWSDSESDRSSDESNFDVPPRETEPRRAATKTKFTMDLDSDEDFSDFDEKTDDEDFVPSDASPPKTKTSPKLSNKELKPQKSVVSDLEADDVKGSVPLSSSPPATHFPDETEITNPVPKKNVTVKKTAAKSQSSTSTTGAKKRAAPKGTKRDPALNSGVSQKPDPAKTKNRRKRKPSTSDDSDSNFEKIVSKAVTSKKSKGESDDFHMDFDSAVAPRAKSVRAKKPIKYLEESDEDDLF

## CC(=O)Nc1ccc2c(-c3cccc(O)c3)ccnc2c1O
[1]
  inhibition: 0%

## O=C(CN1CCOCC1)Nc1ccc2c(-c3cc(F)ccc3O)ccnc2c1O
[1]
  inhibition: 4%

## CC(=O)Nc1ccc(-c2ccnc3c(O)c(NC(C)=O)ccc23)cc1
[1]
  inhibition: 97%
[2]
  IC50: 2000 nM
[3]
  inhibition: Active
[4]
  Drug metabolism: Metabolite_Detected
[5]
  inhibition: Active
[6]
  IC50: 1900 nM
[7]
  Drug metabolism: Metabolite_Notdetected
[8]
  EC50: > 30 µM
[9]
  Stability: Stable

## CC(=O)Nc1ccc2c(-c3ccco3)ccnc2c1O
[1]
  inhibition: 0%

## O=C(CN1CCOCC1)Nc1ccc2c(-c3cc4ccccc4o3)ccnc2c1O
[10]
  solubility thermodynamic at 18 h: 45 µg/mL (≈ 112 µM)
[11]
  half-life: 350 min
[12]
  fold change (FC): 3
[1]
  inhibition: 100%
[13]
  Tmax: 15 min
[14]
  Vz: 69.3 L/kg
[2]
  IC50: 1100 nM
[4]
  Drug metabolism: Metabolite_Detected
[15]
  growth inhibition (GI): Active
[7]
  Drug metabolism: Metabolite_Notdetected
[16]
  AUC(0-t): 5890 ng·h/mL
[17]
  Activity: Active
[8]
  EC50: 22 µM
[18]
  Cmax: 1980 ng/mL
[9]
  Stability: Stable
[19]
  t1/2: 30.18 min
[20]
  CL/F: 137 mL/min/kg
[21]
  inhibition: Active
[22]
  inhibition: Active

## CC(=O)Nc1ccc2c(-c3cc4ccccc4s3)ccnc2c1O
[1]
  inhibition: 0%

## CC(=O)Nc1cccc(-c2ccnc3c(O)c(NC(C)=O)ccc23)c1
[1]
  inhibition: 3%

## CC(C)(C)C(=O)Nc1ccc2c(-c3cc(F)ccc3O)ccnc2c1O
[1]
  inhibition: 0%

## CC(=O)Nc1ccc2c(-c3ccc(C(F)(F)F)cc3)ccnc2c1O
[1]
  inhibition: 97%

## CC(=O)Nc1ccc2c(-c3cccc(F)c3)ccnc2c1O
[1]
  inhibition: 100%

## CC(=O)Nc1ccc2c(-c3cccc(C(F)(F)F)c3)ccnc2c1O
[1]
  inhibition: 97%
[4]
  Drug metabolism: Metabolite_Detected
[6]
  IC50: 3400 nM
[7]
  Drug metabolism: Metabolite_Notdetected
[9]
  Stability: Stable

## CC(=O)Nc1ccc2c(-c3cc4ccccc4o3)ccnc2c1O
[10]
  solubility thermodynamic at 18 h: 28 µg/mL (≈ 88 µM)
[11]
  half-life: 266 min
[1]
  inhibition: 100%
[13]
  Tmax: 15 min
[14]
  Vz: 108.9 L/kg
[2]
  IC50: 1000 nM
[3]
  inhibition: Active
[4]
  Drug metabolism: Metabolite_Detected
[5]
  inhibition: Active
[7]
  Drug metabolism: Metabolite_Notdetected
[16]
  AUC(0-t): 2840 ng·h/mL
[8]
  EC50: > 30 µM
[18]
  Cmax: 707 ng/mL
[9]
  Stability: Stable
[19]
  t1/2: > 60 min
[20]
  CL/F: 283 mL/min/kg

## COc1ccc(F)cc1-c1ccnc2c(OC)c(NC(C)=O)ccc12
[1]
  inhibition: 0%

## COc1c(NC(C)=O)cc(OC)c2c(-c3ccccc3NC(=O)c3ccccc3)ccnc12
[1]
  inhibition: 0%
